Read-outs that look alike come from different tables or passages of the source.
What was measured:
[1] = tested on: Saccharomyces cerevisia; details: ref Mohn, 1973; Bianchi et al., 1994; cited from earlier work
[2] = tested on: human lymphocytes; details: 100 and 200 μg/mL; ref Ündeğer and Başaran (2005); cited from earlier work
[3] = tested on: Escherichia coli; details: ref Mohn, 1973; Bianchi et al., 1994; cited from earlier work
[4] = tested on: human peripheral lymphocytes; details: compared to the control group; ref Gomez-Arroyo et al. (1987); cited from earlier work
[5] = tested on: human peripheral lymphocytes; assay: In vitro micronucleus; assay type: cell-based; details: 72 h incubation
In short: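 Whole blood from 3 healthy non-smoking donors (25–30 y) was treated with test compound at 0.5, 1.0 or 2.0 μg/mL in 2% DMSO for 72 h. Controls were distilled water, 2% DMSO and 10 mM EMS. Cytochalasin-B was added at 48 h and smears were Giemsa-stained. NDI was scored from 1000 cells and MN from 1000 binucleated cells per repeat, 3 donors, ANOVA.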

[6] = tested on: Salmonella typhimurium; details: ref Mohn, 1973, Bianchi et al., 1994, cited from earlier work
[7] = 10mM, 3000 binucleated cells counted

| SMILES | mutagenicity [1] | DNA damage [2] | mutagenicity [3] | sister chromatid exchanges [4] | MN within binucleat (1) ([5]; 0.5 μg/mL, 3000 binucleated cells counted) | %MN±S.E. ([5]; 0.5 μg/mL, compared with DMSO) | NDI±S.E. ([5]; 0.5 μg/mL, compared with DMSO) | MN within binucleat (1) ([5]; 1.0 μg/mL, 3000 binucleated cells counted) | %MN±S.E. ([5]; 1.0 μg/mL, compared with DMSO) | NDI±S.E. ([5]; 1.0 μg/mL, compared with DMSO) | MN within binucleat (1) ([5]; 2.0 μg/mL, 3000 binucleated cells counted) | %MN±S.E. ([5]; 2.0 μg/mL, compared with DMSO) | mutagenicity ([6]; strain TA 100) | mutagenicity ([6]; strains TA 1535, TA 1537, TA 1538, TA 98 and TA 102) | MN within binucleat (1) [5, 7] | MN within binucleat (2) [5, 7] | MN within binucleat (3) [5, 7] | %MN±S.E. ([5]; 10mM, compared with distilled water) |
| --- | --- | --- | --- | --- | --- | --- | --- | --- | --- | --- | --- | --- | --- | --- | --- | --- | --- | --- |
| CNC(=O)CSP(=S)(OC)OC [DIM] | mutagenic | significantly increased DNA damage | mutagenic | increased sister chromatid exchanges | 27 | 0.90 ± 0.72% | 1.54 ± 0.20 | 29 | 0.97 ± 0.63% | 1.54 ± 0.23 | 63 | 2.10 ± 0.13% | mutagenic | non-mutagenic | – | – | – | – |
| COP(=S)(OC)Oc1ccc([N+](=O)[O-])cc1 [methyl parathion] | – | significantly increased DNA damage | – | increased sister chromatid exchanges | – | – | – | – | – | – | – | – | – | – | – | – | – | – |
| CCOS(C)(=O)=O [EMS, ethyl methanesulfonate, reference compound] | – | – | – | – | – | – | – | – | – | – | – | – | – | – | 107 | 16 | 10 | 5.63 ± 1.60% |
